The record followed here is the M2OR odorant receptor database.
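Also: active if original authors judged signal statistically different from baseline.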

This test deals with T1, OR52D1 (Homo sapiens) (UniProt Q9H346).
T1 sequence (whole entry): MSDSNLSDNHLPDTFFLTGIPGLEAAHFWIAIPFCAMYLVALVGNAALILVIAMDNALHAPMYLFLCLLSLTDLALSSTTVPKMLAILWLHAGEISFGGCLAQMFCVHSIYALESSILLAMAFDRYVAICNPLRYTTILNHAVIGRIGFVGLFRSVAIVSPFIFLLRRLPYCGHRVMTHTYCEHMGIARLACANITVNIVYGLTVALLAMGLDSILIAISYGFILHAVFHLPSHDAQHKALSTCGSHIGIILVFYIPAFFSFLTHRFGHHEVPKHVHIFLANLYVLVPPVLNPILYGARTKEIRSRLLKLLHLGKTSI
To be noted: stereoisomer not certain. A digest of the protocol:
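Transient luciferase assays in mammalian cell lines were common, though methods varied by source. The values come from published papers and their supplementary material, with extra details from the original authors when needed. Responsive refers to a measured signal the original authors judged statistically different from baseline, and non-responsive (inactive) to the remainder.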
`O=Cc1ccccc1`: the “odorant receptor agonist call” value is “active”.
Regarding `C=CCc1ccc(OC)cc1`, the “odorant receptor agonist call” value is “active”.
The entry for `CC(C=O)Cc1ccc2c(c1)OCO2` (stereo not given) is “active”; for `Cc1c([N+](=O)[O-])c(C)c([N+](=O)[O-])c(C(C)(C)C)c1[N+](=O)[O-]` it is “inactive”.
As to `CC(=O)CCc1ccc2c(c1)OCO2`, the “odorant receptor agonist call” value is “inactive”.
In the case of `O=CC=Cc1ccccc1`, the “odorant receptor agonist call” value is “active”.
The entry for `c1ccncc1` is “inactive”; for `COc1ccc(C=O)cc1` it is “active”.
Consider `C=CCc1ccc2c(c1)OCO2`, for which the “odorant receptor agonist call” value was “inactive”.
The entry for `C=CCOC(=O)Cc1ccccc1` is “inactive”.
